# Measured values taken from ChEMBL document CHEMBL1127799, “Derivatives of a novel cyclopeptolide. 1. Synthesis, antifungal activity, and structure-activity relationships” (1994).
# How the values were obtained:
# Assay type in all cases: functional
# Candida tropicalis [1] = test: Tested for minimum inhibitory concentration against Candida tropicalis 43 (C.t) at pH of 6.5.
# Method in brief: (§1)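 Broth microdilution in malt extract broth, initial pH 4.5 or 6.5, with 1×10^3 CFU per 0.2 mL well of thawed stored cultures. Compound stocks were made in 5% DMSO/0.2% Tween 80 and diluted to final 0.05–100 μg/mL. Plates were incubated 48 h at 30 °C and read macroscopically. MIC was the lowest concentration with no detectable growth. Vehicle-only wells served as controls.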
# Pichia kudriavzevii [2] = test: Tested for minimum inhibitory concentration against Candida krusei 132 (C.k) at pH of 4.5.; method in brief: as §1
# [3] = tested on: Meyerozyma guilliermondii; test: Tested for minimum inhibitory concentration against Candida guilliermondii 80 (C.g) at pH of 4.5.; method in brief: as §1
# Pichia kudriavzevii [4] = test: Tested for minimum inhibitory concentration against Candida krusei 132 (C.k) at pH of 6.5.; method in brief: as §1
# Candida tropicalis [5] = test: Tested for minimum inhibitory concentration against Candida tropicalis 43 (C.t) at pH of 4.5.; method in brief: as §1
# Candida albicans [6] = test: Tested for minimum inhibitory concentration against Candida albicans 124 (Candida albicans) at pH of 4.5.; method in brief: as §1
# [7] = tested on: Meyerozyma guilliermondii; test: Tested for minimum inhibitory concentration against Candida guilliermondii 80 (C.g) at pH of 6.5.; method in brief: as §1
# Candida albicans [8] = test: Tested for minimum inhibitory concentration against Candida albicans 124 (Candida albicans) at pH of 6.5.; method in brief: as §1
SMILES,MIC (Candida tropicalis [1]),MIC (Pichia kudriavzevii [2]),MIC [3],MIC (Pichia kudriavzevii [4]),MIC (Candida tropicalis [5]),MIC (Candida albicans [6]),MIC [7],MIC (Candida albicans [8])
CC[C@@H](C)[C@H]1C(=O)NCC(=O)N(C)[C@@H](C(C)C)C(=O)N[C@@H](Cc2ccc(OCc3ccc(Cl)cc3)cc2)C(=O)O[C@H](C)C(=O)N2CCCC[C@H]2C(=O)N(C)[C@@H](C(C)C)C(=O)N[C@@H](C(C)C)C(=O)N(C)[C@@H](CC(=O)O)C(=O)N(C)[C@@H]([C@@H](C)CC)C(=O)N1C,> 100 µg/mL,> 100 µg/mL,> 100 µg/mL,> 100 µg/mL,> 100 µg/mL,100 µg/mL,> 100 µg/mL,> 100 µg/mL
CCCCCCCCOC(=O)C[C@H]1C(=O)N(C)[C@@H]([C@@H](C)CC)C(=O)N(C)[C@@H]([C@H](C)CC)C(=O)NCC(=O)N(C)[C@@H](C(C)C)C(=O)N[C@@H](Cc2ccc(OC)cc2)C(=O)O[C@H](C)C(=O)N2CCCC[C@H]2C(=O)N(C)[C@@H](C(C)C)C(=O)N[C@@H](C(C)C)C(=O)N1C,> 100 µg/mL,> 100 µg/mL,> 100 µg/mL,> 100 µg/mL,> 100 µg/mL,> 100 µg/mL,> 100 µg/mL,> 100 µg/mL
CC[C@@H](C)[C@H]1C(=O)NCC(=O)N(C)[C@@H](C(C)C)C(=O)N[C@@H](Cc2ccc(OC)cc2)C(=O)O[C@H](C)C(=O)N2CCCC[C@H]2C(=O)N(C)[C@@H](C(C)C)C(=O)N[C@@H](C(C)C)C(=O)N(C)[C@@H](CCN=[N+]=[N-])C(=O)N(C)[C@@H]([C@@H](C)CC)C(=O)N1C,> 100 µg/mL,> 100 µg/mL,> 100 µg/mL,> 100 µg/mL,> 100 µg/mL,> 100 µg/mL,> 100 µg/mL,> 100 µg/mL

# The next lines start with the values.
MIC (Candida tropicalis [1]),MIC (Pichia kudriavzevii [2]),MIC [3],MIC (Pichia kudriavzevii [4]),MIC (Candida tropicalis [5]),MIC (Candida albicans [6]),MIC [7],MIC (Candida albicans [8]),SMILES
> 100 µg/mL,> 100 µg/mL,> 100 µg/mL,> 100 µg/mL,> 100 µg/mL,> 100 µg/mL,> 100 µg/mL,> 100 µg/mL,CC[C@@H](C)[C@H]1C(=O)NCC(=O)N(C)[C@@H](C(C)C)C(=O)N[C@@H](Cc2ccc(OC)cc2)C(=O)O[C@H](C)C(=O)N2CCCC[C@H]2C(=O)N(C)[C@@H](C(C)C)C(=O)N[C@@H](C(C)C)C(=O)N(C)[C@@H](CC(=O)Nc2ccc(Br)cc2)C(=O)N(C)[C@@H]([C@@H](C)CC)C(=O)N1C
100 µg/mL,> 100 µg/mL,> 100 µg/mL,100 µg/mL,> 100 µg/mL,> 100 µg/mL,100 µg/mL,50 µg/mL,CC[C@@H](C)[C@H]1C(=O)NCC(=O)N(C)[C@@H](C(C)C)C(=O)N[C@@H](Cc2ccc(O)cc2)C(=O)O[C@H](C)C(=O)N2CCCC[C@H]2C(=O)N(C)[C@@H](C(C)C)C(=O)N[C@@H](C(C)C)C(=O)N(C)[C@@H](CC(=O)O)C(=O)N(C)[C@@H]([C@@H](C)CC)C(=O)N1C
